Laboratory results published in publication PMC3855065 (MedChemComm, 2013).
Residue numbers refer to the chain shown, from its start.

Assays:
[1] = biological target: T1, C. hominis DHFR (Cryptosporidium parvum, UniProt Q27552); experiment: Mode of inhibition: steady-state substrate profile for H2folate and NADPH; format: biochemical
T1 sequence (Q27552 1-521): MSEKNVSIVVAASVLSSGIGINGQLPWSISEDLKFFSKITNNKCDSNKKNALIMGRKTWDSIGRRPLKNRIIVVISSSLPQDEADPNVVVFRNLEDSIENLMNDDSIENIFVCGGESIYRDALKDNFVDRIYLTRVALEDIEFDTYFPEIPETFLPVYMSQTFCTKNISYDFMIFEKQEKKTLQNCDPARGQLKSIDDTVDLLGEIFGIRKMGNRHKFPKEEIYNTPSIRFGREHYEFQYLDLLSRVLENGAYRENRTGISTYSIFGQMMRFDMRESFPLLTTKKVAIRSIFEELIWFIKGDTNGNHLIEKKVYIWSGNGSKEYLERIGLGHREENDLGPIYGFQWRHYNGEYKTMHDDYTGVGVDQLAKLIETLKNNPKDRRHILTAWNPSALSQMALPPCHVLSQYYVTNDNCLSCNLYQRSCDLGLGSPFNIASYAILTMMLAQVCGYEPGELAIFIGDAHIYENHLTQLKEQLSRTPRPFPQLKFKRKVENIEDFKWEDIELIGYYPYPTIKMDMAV
Summary of the method: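 Steady-state DHFR activity followed by absorbance at 340 nm. The enzyme was bifunctional TS–DHFR expressed in E. coli BL21 and purified. The test compound, from a DMSO stock, was preincubated with enzyme and substrates for 30 min before the reaction was started. Rates were normalised to an equal-volume DMSO blank. H2folate or NADPH concentration was varied, and mode was assigned from rate profiles and Lineweaver–Burk plots by Michaelis–Menten treatment.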

[2] = biological target: T2, C. hominis Beta Face DHFR (Cryptosporidium parvum, UniProt Q27552, F207A/I196A/L203A/S195A/T199A/V200A); experiment: Steady-state DHFR inhibition assay against Beta Face mutant enzyme; format: biochemical; settings: IC50 C. hominis Beta Face DHFR, Beta Face mutant enzyme, steady-state
T2 sequence (Q27552 1-521 S195A/I196A/T199A/V200A/L203A/F207A): T1 sequence (Q27552 1-521) with S195A, I196A, T199A, V200A, L203A, F207A

[3] = system: C. hominis Beta Face DHFR; experiment: as above; format: biochemical, Cryptosporidium hominis; settings: Beta Face vs WT ChDHFR
[4] = biological target: T3, Human DHFR (Homo sapiens, UniProt P00374); experiment: Steady-state DHFR inhibition assay against the human enzyme; format: biochemical; settings: up to 1 mM mimetic
T3 sequence (P00374 1-187): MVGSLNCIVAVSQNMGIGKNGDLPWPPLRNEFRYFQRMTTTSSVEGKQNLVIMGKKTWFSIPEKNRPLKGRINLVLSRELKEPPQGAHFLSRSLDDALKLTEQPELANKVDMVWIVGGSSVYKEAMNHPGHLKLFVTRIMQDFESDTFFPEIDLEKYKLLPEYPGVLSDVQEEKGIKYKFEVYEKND
Summary of the method: (§1)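 Each reaction (DHFR or TS) was measured spectroscopically at 340 nm under steady-state conditions. The test compound came from a DMSO stock and was incubated with enzyme and substrates for 30 min before initiation. Activity was normalised to an equal-volume DMSO control. All targets were run at identical enzyme and ligand concentrations. Values are mean ± standard deviation.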

[5] = biological target: T4, C. hominis TS (Cryptosporidium parvum, UniProt Q27552); experiment: Steady-state TS inhibition assay; format: biochemical; settings: read-out: IC50 C. hominis TS
T4 sequence (Q27552 1-521): T1 sequence (Q27552 1-521)
Summary of the method: as §1

Structure (SMILES)	Mode of inhibition ([1]; data not shown)	IC50 [2]	Potency against Beta Face relative to WT [3]	Inhibition of human DHFR [4]	IC50 [5]	Vmax, NADPH substrate profile ([1]; in the presence of 250 µM compound (1.33 ± 0.02 in the absence))	Vmax, H2folate substrate profile ([1]; in the presence of 250 µM compound (1.46 ± 0.03 in the absence))	Mode of inhibition for H2folate ([1]; steady-state substrate profile)	Mode of inhibition for NADPH ([1]; steady-state substrate profile)
Cc1ccc(CN(C(=O)Nc2ccc(CCC(=O)O)cc2Cc2ccccc2)C(=O)c2ccc(CCC(=O)O)c(CC(C)C)c2)cc1 [mimetic 1]	noncompetitive mode of inhibition								
CC(C)CN(C(=O)Nc1ccc(CCC(=O)O)cc1Cc1ccccc1)C(=O)c1ccc(OCC(=O)O)c(Cc2ccccc2)c1 [mimetic 2]		~20 µM	at least 10 fold	no inhibition	570 ± 60 µM	0.41 ± 0.01 µmol/min	0.48 ± 0.06 µmol/min	noncompetitive (mixed) inhibitor	noncompetitive inhibitor
